{"source": "ChEMBL document CHEMBL5303300", "about": "“EUbOPEN Chemogenomics Library - Multiplex” (2023)", "key": {"Fibroblast": {"test_system": "Fibroblast", "test": "Multiplex assay against human fibroblast", "type": "toxicity, cell-based", "settings": "number of replicates 2", "method_in_brief": "(§1)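 Live cells were stained at seeding with Hoechst33342, BioTracker Green Microtubule Cytoskeleton Dye, MitoTracker Red and Annexin V Alexa Fluor 680. Following compound addition, they were imaged on a CQ1 microscope at 37°C and 5% CO2 and gated by CellPathfinder machine learning into Hoechst high-intensity objects or normal cells, with normal cells split into healthy, pyknosed or fragmented nuclei and pyknosed cells into mitotic or apoptotic. Tubulin, mitochondrial-mass and membrane-permeability phenotypes are per cents of healthy-nucleus cells.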"}, "HEK-293T": {"test_system": "HEK-293T", "test": "Multiplex assay against HEK293T", "type": "toxicity, cell-based", "settings": "human, number of replicates 2", "method_in_brief": "as §1"}, "[1]": {"settings": "12 h, 1 µM, compound concentration 1 uM"}, "[2]": {"settings": "12 h, 10 µM, compound concentration 10 uM"}, "[3]": {"settings": "24 h, 1 µM, compound concentration 1 uM"}, "[4]": {"settings": "24 h, 10 µM, compound concentration 10 uM"}, "[5]": {"settings": "48 h, 1 µM, compound concentration 1 uM"}, "[6]": {"settings": "48 h, 10 µM, compound concentration 10 uM"}}, "note": "Several values for one entry are separate records, joined by “and”; a condition that tells them apart may be missing. Equal entries are not always repeated.", "data": [{"smiles": "CCc1ncnc(N2CCN(C(C)=O)CC2)c1C#Cc1ccc(N)nc1.Cl.Cl", "values": [{"measurement": "Population Apoptotic (%)", "setting": "Fibroblast; [1]", "result": "39% and 41%"}, {"measurement": "Population Fragmented Nuclei (%)", "setting": "Fibroblast; [1]", "result": "26% and 16%"}, {"measurement": "Population Healthy Nuclei (%)", "setting": "Fibroblast; [1]", "result": "48% and 55%"}, {"measurement": "Population Hoechst High Intensity Objects (%)", "setting": "Fibroblast; [1]", "result": 0, "unit": "%"}, {"measurement": "Population Membrane Permeable-Phenotype (%)", "setting": "Fibroblast; [1]", "result": "8% and 9%"}, {"measurement": "Population Mitochondria Different-Phenotype (%)", "setting": "Fibroblast; [1]", "result": "1% and 2%"}, {"measurement": "Population Mitotic Cells (%)", "setting": "Fibroblast; [1]", "result": "60% and 58%"}, {"measurement": "Population Normal (%)", "setting": "Fibroblast; [1]", "result": 99, "unit": "%"}, {"measurement": "Population Pyknosed Nuclei (%)", "setting": "Fibroblast; [1]", "result": "24% and 28%"}, {"measurement": "Population Tubulin-Different-Phenotype (%)", "setting": "Fibroblast; [1]", "result": "20% and 15%"}, {"measurement": "Total Cell Count", "setting": "Fibroblast; [1]", "result": "278 and 215"}, {"measurement": "Population Apoptotic (%)", "setting": "Fibroblast; [2]", "result": 47, "unit": "%"}, {"measurement": "Population Fragmented Nuclei (%)", "setting": "Fibroblast; [2]", "result": "19% and 25%"}, {"measurement": "Population Healthy Nuclei (%)", "setting": "Fibroblast; [2]", "result": "53% and 54%"}, {"measurement": "Population Hoechst High Intensity Objects (%)", "setting": "Fibroblast; [2]", "result": 0, "unit": "%"}, {"measurement": "Population Membrane Permeable-Phenotype (%)", "setting": "Fibroblast; [2]", "result": "4% and 8%"}, {"measurement": "Population Mitochondria Different-Phenotype (%)", "setting": "Fibroblast; [2]", "result": "4% and 0%"}, {"measurement": "Population Mitotic Cells (%)", "setting": "Fibroblast; [2]", "result": 52, "unit": "%"}, {"measurement": "Population Normal (%)", "setting": "Fibroblast; [2]", "result": 100, "unit": "%"}, {"measurement": "Population Pyknosed Nuclei (%)", "setting": "Fibroblast; [2]", "result": "26% and 19%"}, {"measurement": "Population Tubulin-Different-Phenotype (%)", "setting": "Fibroblast; [2]", "result": "41% and 42%"}, {"measurement": "Total Cell Count", "setting": "Fibroblast; [2]", "result": "180 and 245"}, {"measurement": "Population Apoptotic (%)", "setting": "Fibroblast; [3]", "result": "53% and 46%"}, {"measurement": "Population Fragmented Nuclei (%)", "setting": "Fibroblast; [3]", "result": "28% and 10%"}, {"measurement": "Population Healthy Nuclei (%)", "setting": "Fibroblast; [3]", "result": "46% and 64%"}, {"measurement": "Population Hoechst High Intensity Objects (%)", "setting": "Fibroblast; [3]", "result": "1% and 0%"}, {"measurement": "Population Membrane Permeable-Phenotype (%)", "setting": "Fibroblast; [3]", "result": "12% and 4%"}, {"measurement": "Population Mitochondria Different-Phenotype (%)", "setting": "Fibroblast; [3]", "result": "0% and 1%"}, {"measurement": "Population Mitotic Cells (%)", "setting": "Fibroblast; [3]", "result": "46% and 53%"}, {"measurement": "Population Normal (%)", "setting": "Fibroblast; [3]", "result": "98% and 99%"}, {"measurement": "Population Pyknosed Nuclei (%)", "setting": "Fibroblast; [3]", "result": "25% and 24%"}, {"measurement": "Population Tubulin-Different-Phenotype (%)", "setting": "Fibroblast; [3]", "result": "12% and 9%"}, {"measurement": "Total Cell Count", "setting": "Fibroblast; [3]", "result": "259 and 210"}, {"measurement": "Population Apoptotic (%)", "setting": "Fibroblast; [4]", "result": "65% and 63%"}, {"measurement": "Population Fragmented Nuclei (%)", "setting": "Fibroblast; [4]", "result": "18% and 31%"}, {"measurement": "Population Healthy Nuclei (%)", "setting": "Fibroblast; [4]", "result": "51% and 55%"}, {"measurement": "Population Hoechst High Intensity Objects (%)", "setting": "Fibroblast; [4]", "result": 0, "unit": "%"}, {"measurement": "Population Membrane Permeable-Phenotype (%)", "setting": "Fibroblast; [4]", "result": "4% and 6%"}, {"measurement": "Population Mitochondria Different-Phenotype (%)", "setting": "Fibroblast; [4]", "result": "5% and 0%"}, {"measurement": "Population Mitotic Cells (%)", "setting": "Fibroblast; [4]", "result": "34% and 36%"}, {"measurement": "Population Normal (%)", "setting": "Fibroblast; [4]", "result": "100% and 99%"}, {"measurement": "Population Pyknosed Nuclei (%)", "setting": "Fibroblast; [4]", "result": "29% and 12%"}, {"measurement": "Population Tubulin-Different-Phenotype (%)", "setting": "Fibroblast; [4]", "result": "37% and 27%"}, {"measurement": "Total Cell Count", "setting": "Fibroblast; [4]", "result": "176 and 264"}, {"measurement": "Population Apoptotic (%)", "setting": "Fibroblast; [5]", "result": "48% and 54%"}, {"measurement": "Population Fragmented Nuclei (%)", "setting": "Fibroblast; [5]", "result": "28% and 14%"}, {"measurement": "Population Healthy Nuclei (%)", "setting": "Fibroblast; [5]", "result": "58% and 75%"}, {"measurement": "Population Hoechst High Intensity Objects (%)", "setting": "Fibroblast; [5]", "result": "1% and 0%"}, {"measurement": "Population Membrane Permeable-Phenotype (%)", "setting": "Fibroblast; [5]", "result": "5% and 6%"}, {"measurement": "Population Mitochondria Different-Phenotype (%)", "setting": "Fibroblast; [5]", "result": 0, "unit": "%"}, {"measurement": "Population Mitotic Cells (%)", "setting": "Fibroblast; [5]", "result": "51% and 45%"}, {"measurement": "Population Normal (%)", "setting": "Fibroblast; [5]", "result": "98% and 99%"}, {"measurement": "Population Pyknosed Nuclei (%)", "setting": "Fibroblast; [5]", "result": "12% and 10%"}, {"measurement": "Population Tubulin-Different-Phenotype (%)", "setting": "Fibroblast; [5]", "result": "10% and 7%"}, {"measurement": "Total Cell Count", "setting": "Fibroblast; [5]", "result": "259 and 219"}, {"measurement": "Population Apoptotic (%)", "setting": "Fibroblast; [6]", "result": "62% and 68%"}, {"measurement": "Population Fragmented Nuclei (%)", "setting": "Fibroblast; [6]", "result": "13% and 21%"}, {"measurement": "Population Healthy Nuclei (%)", "setting": "Fibroblast; [6]", "result": "63% and 67%"}, {"measurement": "Population Hoechst High Intensity Objects (%)", "setting": "Fibroblast; [6]", "result": 0, "unit": "%"}, {"measurement": "Population Membrane Permeable-Phenotype (%)", "setting": "Fibroblast; [6]", "result": "5% and 1%"}, {"measurement": "Population Mitochondria Different-Phenotype (%)", "setting": "Fibroblast; [6]", "result": "8% and 0%"}, {"measurement": "Population Mitotic Cells (%)", "setting": "Fibroblast; [6]", "result": "37% and 32%"}, {"measurement": "Population Normal (%)", "setting": "Fibroblast; [6]", "result": 100, "unit": "%"}, {"measurement": "Population Pyknosed Nuclei (%)", "setting": "Fibroblast; [6]", "result": "22% and 10%"}, {"measurement": "Population Tubulin-Different-Phenotype (%)", "setting": "Fibroblast; [6]", "result": "36% and 25%"}, {"measurement": "Total Cell Count", "setting": "Fibroblast; [6]", "result": "163 and 231"}, {"measurement": "Population Apoptotic (%)", "setting": "HEK-293T; [1]", "result": "62% and 67%"}, {"measurement": "Population Fragmented Nuclei (%)", "setting": "HEK-293T; [1]", "result": "5% and 4%"}, {"measurement": "Population Healthy Nuclei (%)", "setting": "HEK-293T; [1]", "result": "80% and 82%"}, {"measurement": "Population Hoechst High Intensity Objects (%)", "setting": "HEK-293T; [1]", "result": "12% and 10%"}, {"measurement": "Population Membrane Permeable-Phenotype (%)", "setting": "HEK-293T; [1]", "result": "2% and 0%"}, {"measurement": "Population Mitochondria Different-Phenotype (%)", "setting": "HEK-293T; [1]", "result": "40% and 39%"}, {"measurement": "Population Mitotic Cells (%)", "setting": "HEK-293T; [1]", "result": "37% and 32%"}, {"measurement": "Population Normal (%)", "setting": "HEK-293T; [1]", "result": "87% and 89%"}, {"measurement": "Population Pyknosed Nuclei (%)", "setting": "HEK-293T; [1]", "result": "13% and 12%"}, {"measurement": "Population Tubulin-Different-Phenotype (%)", "setting": "HEK-293T; [1]", "result": "62% and 57%"}, {"measurement": "Total Cell Count", "setting": "HEK-293T; [1]", "result": "352 and 438"}, {"measurement": "Population Apoptotic (%)", "setting": "HEK-293T; [2]", "result": "79% and 66%"}, {"measurement": "Population Fragmented Nuclei (%)", "setting": "HEK-293T; [2]", "result": "5% and 4%"}, {"measurement": "Population Healthy Nuclei (%)", "setting": "HEK-293T; [2]", "result": 77, "unit": "%"}, {"measurement": "Population Hoechst High Intensity Objects (%)", "setting": "HEK-293T; [2]", "result": "15% and 9%"}, {"measurement": "Population Membrane Permeable-Phenotype (%)", "setting": "HEK-293T; [2]", "result": "0% and 1%"}, {"measurement": "Population Mitochondria Different-Phenotype (%)", "setting": "HEK-293T; [2]", "result": "60% and 59%"}, {"measurement": "Population Mitotic Cells (%)", "setting": "HEK-293T; [2]", "result": "20% and 33%"}, {"measurement": "Population Normal (%)", "setting": "HEK-293T; [2]", "result": "84% and 90%"}, {"measurement": "Population Pyknosed Nuclei (%)", "setting": "HEK-293T; [2]", "result": "16% and 17%"}, {"measurement": "Population Tubulin-Different-Phenotype (%)", "setting": "HEK-293T; [2]", "result": "80% and 76%"}, {"measurement": "Total Cell Count", "setting": "HEK-293T; [2]", "result": "304 and 297"}, {"measurement": "Population Apoptotic (%)", "setting": "HEK-293T; [3]", "result": "66% and 56%"}, {"measurement": "Population Fragmented Nuclei (%)", "setting": "HEK-293T; [3]", "result": "8% and 11%"}, {"measurement": "Population Healthy Nuclei (%)", "setting": "HEK-293T; [3]", "result": "78% and 74%"}, {"measurement": "Population Hoechst High Intensity Objects (%)", "setting": "HEK-293T; [3]", "result": "15% and 23%"}, {"measurement": "Population Membrane Permeable-Phenotype (%)", "setting": "HEK-293T; [3]", "result": 1, "unit": "%"}, {"measurement": "Population Mitochondria Different-Phenotype (%)", "setting": "HEK-293T; [3]", "result": "41% and 42%"}, {"measurement": "Population Mitotic Cells (%)", "setting": "HEK-293T; [3]", "result": "33% and 43%"}]}]}
